Blank lines part the entries; values can stand above or below the molecule they belong to. The source made the active and inactive calls. The rule behind the calls is not given here.
Columns and labels:
[1] = tested on: Liver; assay: Half life in mouse liver microsomes; type: ADME, Microsome
How it was run: (§1)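 Half-life determined by incubation in mouse, rat and human liver microsomes; T1/2 in minutes.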

[2] = tested on: Liver microsomes; assay: Half life in rat liver microsomes; type: ADME, Microsome; how it was run: as §1
[3] = tested on: Liver microsomes; assay: Half life in human liver microsomes; type: ADME, Microsome; how it was run: as §1
[4] = tested on: Rattus norvegicus; assay: Cmax in Sprague-Dawley rat at 25 mg/kg, po; type: ADME, organism-based; set-up: dose 25 mg/kg, route oral; conditions: in vivo
[5] = tested on: Rattus norvegicus; assay: AUC (0 to t) in Sprague-Dawley rat at 25 mg/kg, po; type: ADME, organism-based, Plasma; set-up: dose 25 mg/kg, route oral; conditions: in vivo
[6] = tested on: Rattus norvegicus; assay: Half life in Sprague-Dawley rat at 25 mg/kg, po; type: ADME, organism-based; set-up: dose 25 mg/kg, route oral; conditions: in vivo
[7] = tested on: SJSA-1; assay: Induction of apoptosis in human SJSA1 cells xenografted in SCID mouse assessed as caspase-3 cleavage at 100 mg/kg, po measured at 24 hrs by Western blot analysis; type: functional, organism-based; set-up: dose 100 mg/kg
[8] = tested on: SJSA-1; assay: Antitumor activity against human SJSA1 cells xenografted in SCID mouse assessed as upregulation of p53 expression in tumor at 100 mg/kg, po measured at 3 to 6 hrs by Western blot analysis; type: functional, organism-based; set-up: dose 100 mg/kg
[9] = tested on: Mus musculus; assay: Toxicity in mouse xenografted with human RS4:11 cells assessed as sign of toxicity at 100 to 200 mg/kg, po qd after 3 weeks; type: organism-based, RS4:11 cell; set-up: dose 100-200 mg/kg, route oral; conditions: in vivo, 504 h
How it was run: (§2)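 RS4;11 acute leukemia xenografts in mice; dosing began when tumors averaged 150 mm3. Oral gavage of 100 or 200 mg/kg once daily for 3 weeks. Tumor volume tracked during and after dosing; body weight and signs of toxicity monitored throughout.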

[10] = tested on: SJSA-1; assay: Antitumor activity against human SJSA1 cells xenografted in SCID mouse assessed as upregulation of p21 expression in tumor at 100 mg/kg, po measured at 24 hrs by Western blot analysis; type: functional, organism-based; set-up: dose 100 mg/kg
[11] = tested on: SJSA-1; assay: Antitumor activity against human SJSA1 cells xenografted in SCID mouse assessed as tumor regression at 100 mg/kg, po qd administered for 2 weeks measured for 60 days; type: functional, organism-based; set-up: dose 100 mg/kg
[12] = tested on: SJSA-1; assay: Antitumor activity against human SJSA1 cells xenografted in SCID mouse assessed as upregulation of p53 expression in tumor at 100 mg/kg, po measured at 24 hrs by Western blot analysis; type: functional, organism-based; set-up: dose 100 mg/kg
[13] = tested on: RS4-11; assay: Antitumor activity against human RS4:11 cells xenografted in mouse assessed as tumor regression at 200 mg/kg, po qd administered for 3 weeks measured after 26 days; type: functional, organism-based; set-up: dose 200 mg/kg; how it was run: as §2
[14] = tested on: SJSA-1; assay: Antitumor activity against human SJSA1 cells xenografted in SCID mouse assessed as tumor growth inhibition at 100 mg/kg, po qd administered for 2 weeks measured after 5 days relative to vehicle-treated control; type: functional; conditions: read-out: TGI
[15] = Antitumor activity against human RS4:11 cells xenografted in mouse assessed as tumor growth inhibition at 200 mg/kg, po qd administered for 3 weeks measured after 4 days relative to vehicle-treated control; type: functional; conditions: read-out: TGI; how it was run: as §2
[16] = tested on: SJSA-1; assay: Antitumor activity against human SJSA1 cells xenografted in SCID mouse assessed as tumor growth inhibition at 10 mg/kg, po qd measured after 2 weeks; type: functional, organism-based; set-up: dose 10 mg/kg
[17] = tested on: SJSA-1; assay: Induction of apoptosis in human SJSA1 cells xenografted in SCID mouse assessed as PARP cleavage at 100 mg/kg, po measured at 1 to 6 hrs by Western blot analysis; type: functional, organism-based; set-up: dose 100 mg/kg
[18] = tested on: SJSA-1; assay: Antitumor activity against human SJSA1 cells xenografted in SCID mouse assessed as upregulation of MDM2 expression in tumor at 100 mg/kg, po measured at 24 hrs by Western blot analysis; type: functional, organism-based; set-up: dose 100 mg/kg
[19] = tested on: SJSA-1; assay: Induction of apoptosis in human SJSA1 cells xenografted in SCID mouse assessed as caspase-3 cleavage at 100 mg/kg, po measured at 1 to 6 hrs by Western blot analysis; type: functional, organism-based; set-up: dose 100 mg/kg
[20] = tested on: SJSA-1; assay: Antitumor activity against human SJSA1 cells xenografted in SCID mouse assessed as upregulation of MDM2 expression in tumor at 100 mg/kg, po measured at 3 to 6 hrs by Western blot analysis; type: functional, organism-based; set-up: dose 100 mg/kg
[21] = tested on: Mus musculus; assay: Toxicity in SCID mouse xenografted with human SJSA1 cells assessed as sign of toxicity at 10 to 100 mg/kg, po qd measured after 2 weeks; type: organism-based, SJSA-1; set-up: dose 10-100 mg/kg, route oral; conditions: in vivo, 336 h
[22] = tested on: Mus musculus; assay: Toxicity in SCID mouse xenografted with human SJSA1 cells assessed as body weight loss at 10 to 100 mg/kg, po qd measured after 2 weeks; type: organism-based, SJSA-1; set-up: dose 10-100 mg/kg, route oral; conditions: in vivo, 336 h
[23] = tested on: SJSA-1; assay: Antitumor activity against human SJSA1 cells xenografted in SCID mouse assessed as upregulation of p21 expression in tumor at 100 mg/kg, po measured at 3 to 6 hrs by Western blot analysis; type: functional, organism-based; set-up: dose 100 mg/kg
[24] = tested on: SJSA-1; assay: Antitumor activity against human SJSA1 cells xenografted in SCID mouse assessed as tumor growth inhibition at 100 mg/kg, po qd administered for 2 weeks measured after 10 days; type: functional, organism-based; set-up: dose 100 mg/kg
[25] = Antitumor activity against human RS4:11 cells xenografted in mouse assessed as tumor growth inhibition at 100 mg/kg, po qd administered for 3 weeks measured after 4 days relative to vehicle-treated control; type: functional; conditions: read-out: TGI; how it was run: as §2
[26] = tested on: SJSA-1; assay: Antitumor activity against human SJSA1 cells xenografted in SCID mouse assessed as tumor growth inhibition at 30 mg/kg, po qd measured after 2 weeks; type: functional, organism-based; set-up: dose 30 mg/kg
[27] = tested on: SJSA-1; assay: Induction of apoptosis in human SJSA1 cells xenografted in SCID mouse assessed as PARP cleavage at 100 mg/kg, po measured at 24 hrs by Western blot analysis; type: functional, organism-based; set-up: dose 100 mg/kg
[28] = tested on: Mus musculus; assay: Toxicity in mouse xenografted with human RS4:11 cells assessed as body weight loss at 100 to 200 mg/kg, po qd after 3 weeks; type: organism-based, RS4:11 cell; set-up: dose 100-200 mg/kg, route oral; conditions: in vivo, 504 h; how it was run: as §2

- t1/2 [1]: > 60 min
- t1/2 [2]: 21.1 min
- t1/2 [3]: 55.1 min
SMILES: CC(C)(C)C[C@@H]1N[C@@H](C(=O)N[C@H]2CC[C@H](O)C2)[C@H](c2cccc(Cl)c2F)[C@]12C(=O)Nc1cc(Cl)ccc12

- t1/2 [1]: > 60 min
- t1/2 [2]: 20.2 min
- t1/2 [3]: > 60 min
SMILES: CC(C)(C)C[C@H]1N[C@@H](C(=O)NCC[C@H](O)CO)[C@H](c2cccc(Cl)c2)[C@@]12C(=O)Nc1cc(Cl)c(F)cc12

- t1/2 [3]: > 60 min
SMILES: CC(C)(C)C[C@@H]1N[C@@H](C(=O)N[C@H]2C[C@](C)(O)C2)[C@H](c2cccc(Cl)c2F)[C@]12C(=O)Nc1cc(Cl)ccc12

- Cmax [4]: 675 µg/L
- AUCt [5]: 2.14 µg·h/mL
- t1/2 [1]: > 60 min
- t1/2 [2]: 16.3 min
- t1/2 [3]: > 60 min
- t1/2 [6]: 3.4 h
SMILES: CC(C)(C)C[C@@H]1N[C@@H](C(=O)NCC[C@H](O)CO)[C@H](c2cccc(Cl)c2F)[C@]12C(=O)Nc1cc(Cl)ccc12

- t1/2 [1]: > 60 min
- t1/2 [2]: > 60 min
- t1/2 [3]: > 60 min
SMILES: CC(C)(C)C[C@@H]1N[C@@H](C(=O)NCC(C)(C)O)[C@H](c2cccc(Cl)c2F)[C@]12C(=O)Nc1cc(Cl)ccc12

- t1/2 [1]: 20.6 min
- t1/2 [2]: 22.1 min
- t1/2 [3]: 30.8 min
SMILES: CC(C)(C)C[C@@H]1N[C@@H](C(=O)N[C@H]2C[C@@H](O)C2)[C@H](c2cccc(Cl)c2F)[C@]12C(=O)Nc1cc(Cl)ccc12

- t1/2 [1]: 1.5 min
- t1/2 [2]: 3.8 min
- t1/2 [3]: 4 min
SMILES: CC(C)(C)C[C@@H]1N[C@@H](C(=O)N[C@H]2CC[C@@H](O)C2)[C@H](c2cccc(Cl)c2F)[C@]12C(=O)Nc1cc(Cl)ccc12

- Cmax [4]: 1726 µg/L
- AUCt [5]: 14.9 µg·h/mL
- t1/2 [1]: > 60 min
- t1/2 [2]: > 60 min
- t1/2 [6]: 3.2 h
SMILES: CC(C)(C)C[C@@H]1N[C@@H](C(=O)N[C@H]2C[C@@](C)(O)C2)[C@H](c2cccc(Cl)c2F)[C@]12C(=O)Nc1cc(Cl)ccc12
- Activity [7]: Active
- Activity [8]: Active
- Activity [9]: Non-toxic
- Activity [10]: inactive
- Activity [11]: Active
- Activity [12]: inactive
- Activity [13]: Active
- inhibition in vivo at 100 mg/kg [14]: > 70%
- inhibition in vivo at 200 mg/kg [15]: 80%
- TGI [16]: inactive
- Activity [17]: inactive
- Activity [18]: inactive
- Activity [19]: inactive
- Activity [20]: Active
- Activity [21]: Non-toxic
- Activity [22]: Non-toxic
- Activity [23]: Active
- TGI [24]: Active
- inhibition in vivo at 100 mg/kg [25]: 61%
- TGI [26]: Active
- Activity [27]: Active
- Activity [28]: Non-toxic

- t1/2 [1]: > 60 min
- t1/2 [2]: 19.1 min
- t1/2 [3]: 54.1 min
SMILES: CC(C)(C)C[C@@H]1N[C@@H](C(=O)N[C@H]2C[C@H](O)C2)[C@H](c2cccc(Cl)c2F)[C@]12C(=O)Nc1cc(Cl)ccc12
